Measured values: ChEMBL document CHEMBL1151751, “Bisphosphonate inhibition of a Plasmodium farnesyl diphosphate synthase and a general method for predicting cell-based activity from enzyme data” (J Med Chem, 2008)

How the values were obtained:
[1] = Inhibition of Plasmodium vivax FPPS expressed in Escherichia coli BL21 by spectrophotometric assay
How it was run: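 Recombinant enzyme from lysed cells (lysozyme, nuclease, protease inhibitors), purified on Ni-NTA resin. The GPP + IPP condensation was followed at room temperature by a continuous spectrophotometric phosphate-release assay in 25 mM Hepes, 2.5 mM MgCl₂, pH 7.4. Inhibitors were preincubated with enzyme for 30 min at room temperature. IC50 was obtained by fitting the dose–response curve.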

Plasmodium falciparum = experiment: Growth inhibition of Plasmodium falciparum; format: functional, organism-based
Plasmodium berghei = experiment: Antiparasitic activity against Plasmodium berghei ANKA infected BALB/c mice (Mus musculus) as reduced parasitaemia; format: functional; set-up: scale not given: the % may be the effect or the level left

Row | Structure (SMILES) | IC50 [1] | pIC50 [1] | IC50 (Plasmodium falciparum; read-out: IC50) | IC50 (Plasmodium falciparum; read-out: pIC50 (converted)) | Activity (Plasmodium berghei)
1 | O=P(O)(O)C(O)(CSc1ccncc1)P(=O)(O)O | 1200 nM | 5.9 | – | – | –
2 | O=P(O)(O)C(O)(Cc1ccccc1)P(=O)(O)O | – | – | 11 µM | 10 µM | –
3 | O=P([O-])(O)C(O)(CC1=[n+]2ccccc2=NC1)P(=O)(O)O (stereo not given) | – | – | 90 µM | 100 µM | –
4 | CCCCCCCCCC(O)(P(=O)(O)O)P(=O)(O)O | 710 nM | 6.1 | – | – | 80%
5 | O=P(O)(O)C(O)(Cc1cccc(Br)c1)P(=O)(O)O | 880 nM | 6.1 | 22 µM | 20 µM | –
6 | CCCCCCCCCCCCCC(O)(P(=O)(O)O)P(=O)(O)O | 4100 nM | 5.4 | – | 2 µM | –
7 | CN(Cc1ccccc1)C(P(=O)(O)O)P(=O)(O)O | 870 nM | 6.1 | 180 µM | 200 µM | –
8 | Cc1ccc(C)c(COc2ccc(C)nc2NC(P(=O)(O)O)P(=O)(O)O)c1 | 98000 nM | 4 | 200 µM | 200 µM | –
9 | Cc1cccc(CC(O)(P(=O)(O)O)P(=O)(O)O)c1 | 2300 nM | 5.6 | 23 µM | 25.1 µM | –
10 | CN(CCCCc1ccccc1)CCC(O)(P(=O)(O)O)P(=O)(O)O | – | – | – | 3.16 µM | –
11 | O=P(O)(O)C(Nc1ccc(Cl)cn1)P(=O)(O)O | – | – | – | 10 µM | –
12 | CN(CCc1ccccc1)CCC(O)(P(=O)(O)O)P(=O)(O)O | 400 nM | 6.4 | – | 31.6 µM | –
13 | O=P(O)(O)C(Nc1nccs1)P(=O)(O)O | 710 nM | 6.1 | 120 µM | 126 µM | –
14 | O=P(O)(O)C(O)(Cc1cccc(C(F)(F)F)c1)P(=O)(O)O | 680 nM | 6.2 | 3.8 µM | 3.98 µM | –
15 | O=P(O)(O)C(CNc1ccccn1)P(=O)(O)O | 820 nM | 6.1 | 28 µM | 25.1 µM | –
16 | CN(CCCc1ccccc1)CCC(O)(P(=O)(O)O)P(=O)(O)O | 450 nM | 6.3 | – | 25.1 µM | –
17 | O=P(O)(O)C(O)(Cc1cccc(F)c1)P(=O)(O)O | 630 nM | 6.2 | 6.4 µM | 6.31 µM | –
18 | CCCCCN(C)CCC(O)(P(=O)(O)O)P(=O)(O)O [IBANDRONIC ACID] | 920 nM | 6 | 74 µM | 79.4 µM | –
19 | O=P(O)(O)C(O)(Cc1cccc(Cl)c1)P(=O)(O)O | 630 nM | 6.2 | 4.3 µM | 3.98 µM | –
20 | CCCC(O)(P(=O)(O)O)P(=O)(O)O | 780 nM | 6.1 | – | 126 µM | –
21 | CCCCCCCCNC(P(=O)(O)O)P(=O)(O)O [(OCTYLAMINO)METHYLENEDIPHOSPHONIC ACID] | 490 nM | 6.3 | 12 µM | 12.6 µM | –
22 | O=P(O)(O)C(O)(Cn1ccnc1)P(=O)(O)O [ZOLEDRONIC ACID] | – | – | – | 158 µM | –
23 | CCCCCCCCCNC(P(=O)(O)O)P(=O)(O)O [(NONYLAMINO)METHYLENEDIPHOSPHONIC ACID] | 5200 nM | 5.3 | – | 100 µM | 80%
24 | O=P(O)(O)C(O)(Cc1ccccn1)P(=O)(O)O | 900 nM | 6 | 220 µM | 200 µM | –
25 | CCCCCCC(O)(P(=O)(O)O)P(=O)(O)O | 630 nM | 6.2 | 1.4 µM | 1.26 µM | –
